Reference: ChEMBL document CHEMBL5331111, “Synthetic Biology Facilitates Semisynthetic Development of Type V Glycopeptide Antibiotics Targeting Vancomycin-Resistant Enterococcus” (J Med Chem, 2023)
Values after ≈ are worked out from the molar mass of the structure shown. Active and inactive are the calls of the source. The calls are words filed in the database; no cut-off is given here.

Assays:
[1] = Cytotoxicity against HEK293 cells assessed as inhibition of cell growth incubated for 48 hrs by Cell-Titer Glo reagent based analysis; type: toxicity; conditions: human
Method in brief: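 HEK293 cells seeded at 7500 cells/well in DMEM with 10% FBS, 2 mM glutamine and pen/strep, and left 18 h at 37 °C under 5% CO2. Compound then added at 1% final DMSO and incubated 48 h. Viability read by CellTiter-Glo luminescence and normalized to DMSO-only wells. Curves fitted by 4PL constrained to 0–1.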

Enterococcus faecalis = test: Antibacterial activity against vancomycin-resistant Enterococcus faecalis ATCC 51299 assessed as inhibition of bacterial growth by Mueller-Hinton broth based assay; type: functional
[2] = Hemolytic activity in human RBC incubated for 1 hr by absorbance based analysis; type: toxicity, cell-based, Erythrocyte; conditions: red blood cells (erythrocytes)
Method in brief: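 Human K2-EDTA blood RBCs washed twice in 150 mM NaCl, resuspended in PBS pH 7.4, then diluted 1:50. Incubated with compound at 1% final DMSO for 1 h at 37 °C and pelleted at 500g for 5 min. Supernatant absorbance read at 540 nm. Controls were DMSO-only and a Triton X-100 dilution series (20% to 0.02%).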

Enterococcus faecium [3] = test: Antibacterial activity against vancomycin-resistant Enterococcus faecium ATCC 700221 assessed as inhibition of bacterial growth by Mueller-Hinton broth based assay; type: functional
Enterococcus faecium [4] = test: Antibacterial activity against Vancomycin-resistant Enterococcus faecium ATCC 700221 infected in cyclophosphamide induced neutropenic thigh infection CD-1 mouse model assessed as reduction in weight loss at 50 mg/kg, ip qid measured after 24 hrs post-infection; type: functional, organism-based
Method in brief: (§1)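 Female CD-1 mice, 6–10 weeks old, made neutropenic with i.p. cyclophosphamide (150 mg/kg day 4, 100 mg/kg day 1). About 1 × 10^6 CFU of E. faecium ATCC 700221, grown in BHI with vancomycin, were injected into each thigh. Dosing was i.p. at 1, 3, 5 and 20 h post-infection, in PEG400/DMSO/H₂O (45/5/50) vehicle, with vehicle controls. Mice were euthanized at 24 h.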

Enterococcus faecium [5] = test: Antibacterial activity against Vancomycin-resistant Enterococcus faecium ATCC 700221 infected in cyclophosphamide induced neutropenic thigh infection CD-1 mouse model assessed as increase in survival rate at 50 mg/kg, ip qid measured after 24 hrs post-infection; type: functional, organism-based; method in brief: as §1
[6] = tested on: Mycolicibacterium smegmatis; test: Antimycobacterial activity against Mycobacterium smegmatis MC2 155 assessed as inhibition of bacterial growth measured after 2 days by resazurin dye based analysis; type: functional; conditions: MC2 155, 48 h, time 2 day
Method in brief: (§2)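 Strains grown in 7H9 broth with 0.2% glycerol, 10% OADC and 0.05% Tween-80. Inoculum was about 5 × 10^5 CFU/mL, checked by plating on 7H10/OADC agar to be 3–8 × 10^5. Read at 2 days for M. smegmatis and 7 days for M. tuberculosis H37Ra, M. bovis and M. avium. Resazurin 30 μg/mL was then added for one further day. Values are averages of at least two experiments.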

Staphylococcus aureus = test: Antibacterial activity against Staphylococcus aureus ATCC 33591 assessed as reduction in bacterial growth by Mueller-Hinton broth based assay; type: functional
Method in brief: (§3)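 Broth MIC by standard procedure in Mueller-Hinton broth, for both B. subtilis 168 and S. aureus ATCC 33591.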

Bacillus subtilis = test: Antibacterial activity against Bacillus subtilis 168 assessed as reduction in bacterial growth by Mueller-Hinton broth based assay; type: functional; method in brief: as §3
[7] = tested on: Mycobacterium tuberculosis; test: Antimycobacterial activity against Mycobacterium tuberculosis H37Ra assessed as inhibition of bacterial growth measured after 7 days by resazurin dye based analysis; type: functional; conditions: 168 h, time 7 day; method in brief: as §2
[8] = tested on: Mycobacteroides abscessus; test: Antimycobacterial activity against Mycobacterium abscessus ATCC 19977 assessed as inhibition of bacterial growth measured after 2 days by resazurin dye based analysis; type: functional; conditions: ATCC 19977, 48 h, time 2 day
Method in brief: (§4)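 Cultured in 7H9 with 0.2% glycerol, 10% OADC and 0.05% Tween-80. Inoculum diluted to ~5 × 10^5 CFU/mL and confirmed at 3–8 × 10^5 by plating on 7H10 agar. Growth read at 2 days, then 30 μg/mL resazurin added for one more day. Values averaged from at least two experiments.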

[9] = tested on: Mycolicibacterium fortuitum; test: Antimycobacterial activity against Mycobacterium fortuitum ATCC 6891 assessed as inhibition of bacterial growth measured after 2 days by resazurin dye based analysis; type: functional; conditions: ATCC 6891, 48 h, time 2 day; method in brief: as §4
[10] = Antimycobacterial activity against Mycobacterium avium subsp. avium ATCC 25291 assessed as inhibition of bacterial growth measured after 7 days by resazurin dye based analysis; type: functional; conditions: ATCC 25291, 168 h, time 7 day; method in brief: as §2

| Structure (SMILES) | IC50 at 48 h [1] [µg/mL] | MIC (Enterococcus faecalis) [µg/mL] | IC50 at 1 h [2] [µg/mL] | MIC (Enterococcus faecium [3]) [µg/mL] | Activity (Enterococcus faecium [4]) | Activity (Enterococcus faecium [5]) | MIC [6] [µg/mL] | MIC (Staphylococcus aureus) [µg/mL] | MIC (Bacillus subtilis) [µg/mL] | MIC [7] [µg/mL] | MIC [8] [µg/mL] | MIC [9] [µg/mL] | MIC [10] [µg/mL] |
| --- | --- | --- | --- | --- | --- | --- | --- | --- | --- | --- | --- | --- | --- |
| CN1C(=O)[C@@H]2NC(=O)[C@@H]3NC(=O)[C@@H](c4ccc(O)cc4)NC(=O)[C@H](NC(=O)C(N)c4ccc(O)cc4)Cc4c[nH]c5cc(ccc45)-c4cc3cc(c4O)Oc3ccc(cc3)C[C@H]1C(=O)N[C@@H](C(=O)NCCCN)c1ccc(O)c(c1)Oc1ccc2cc1 (stereo not given in full) | > 256 | 4 (≈ 3.4 µM) | > 256 | 1 (≈ 0.849 µM) |  |  |  |  |  |  |  |  |  |
| CC(=O)NC[C@H]1CN(c2ccc(N3CCOCC3)c(F)c2)C(=O)O1 |  |  |  |  | Active | Active |  |  |  |  |  |  |  |
| CN1C(=O)[C@@H]2NC(=O)[C@@H]3NC(=O)[C@@H](c4ccc(O)cc4)NC(=O)[C@H](NC(=O)Cc4ccc(O)cc4)Cc4c[nH]c5cc(ccc45)-c4cc3cc(c4O)Oc3ccc(cc3)C[C@H]1C(=O)N[C@@H](C(=O)NCCC[N+](C)(C)C)c1ccc(O)c(c1)Oc1ccc2cc1 | > 256 | 16 | > 256 | 4 |  |  | 0.5 | > 128 | 4 |  |  |  |  |
| CN1C(=O)[C@@H]2NC(=O)[C@@H]3NC(=O)[C@@H](c4ccc(O)cc4)NC(=O)[C@H](NC(=O)C(NC(=O)CCCCCN)c4ccc(O)cc4)Cc4c[nH]c5cc(ccc45)-c4cc3cc(c4O)Oc3ccc(cc3)C[C@H]1C(=O)N[C@@H](C(=O)O)c1ccc(O)c(c1)Oc1ccc2cc1 (stereo not given in full) | > 256 |  | > 256 |  |  |  |  | 8 (≈ 6.48 µM) |  |  |  |  |  |
| CN1C(=O)[C@@H]2NC(=O)[C@@H]3NC(=O)[C@@H](c4ccc(O)cc4)NC(=O)[C@H](NC(=O)C(Nc4ccc(F)cc4)c4ccc(O)cc4)Cc4c[nH]c5cc(ccc45)-c4cc3cc(c4O)Oc3ccc(cc3)C[C@H]1C(=O)N[C@@H](C(=O)O)c1ccc(O)c(c1)Oc1ccc2cc1 (stereo not given in full) |  | 8 (≈ 6.58 µM) |  | 8 (≈ 6.58 µM) |  |  | > 128 | 8 (≈ 6.58 µM) | 2 (≈ 1.65 µM) |  |  |  |  |
| CN1C(=O)[C@@H]2NC(=O)[C@@H]3NC(=O)[C@@H](c4ccc(O)cc4)NC(=O)[C@H](NC(=O)C(Nc4cccc(O)c4)c4ccc(O)cc4)Cc4c[nH]c5cc(ccc45)-c4cc3cc(c4O)Oc3ccc(cc3)C[C@H]1C(=O)N[C@@H](C(=O)O)c1ccc(O)c(c1)Oc1ccc2cc1 (stereo not given in full) |  | 4 (≈ 3.3 µM) |  | 4 (≈ 3.3 µM) |  |  | > 128 | 4 (≈ 3.3 µM) | 0.5 (≈ 0.412 µM) |  |  |  |  |
| CN1C(=O)[C@@H](c2cc(Cl)c(O)c(Cl)c2)NC(=O)[C@@H]2NC(=O)[C@@H](c3cc(Cl)c(O)c(Cl)c3)NC(=O)[C@H](NC(=O)C(=O)c3cc(Cl)c(O)c(Cl)c3)Cc3c[nH]c4cc(ccc34)-c3cc2cc(c3O)Oc2ccc(cc2)C[C@H]1C(=O)N[C@@H](C(=O)O)c1ccc(O)cc1 [ISOCOMPLESTATIN] |  |  |  |  |  |  | > 128 |  |  | > 64 | > 128 | > 128 | > 64 |
| CN1C(=O)[C@@H]2NC(=O)[C@@H]3NC(=O)[C@@H](c4ccc(O)cc4)NC(=O)[C@H](NC(=O)C(Nc4cc(F)cc(F)c4F)c4ccc(O)cc4)Cc4c[nH]c5cc(ccc45)-c4cc3cc(c4O)Oc3ccc(cc3)C[C@H]1C(=O)N[C@@H](C(=O)O)c1ccc(O)c(c1)Oc1ccc2cc1 (stereo not given in full) |  | 8 (≈ 6.39 µM) |  | 4 (≈ 3.2 µM) |  |  | > 128 | 8 (≈ 6.39 µM) | 4 (≈ 3.2 µM) |  |  |  |  |
| CCCCCCNC(C(=O)N[C@@H]1Cc2c[nH]c3cc(ccc23)-c2cc3cc(c2O)Oc2ccc(cc2)C[C@H]2C(=O)N[C@@H](C(=O)O)c4ccc(O)c(c4)Oc4ccc(cc4)[C@@H](NC(=O)[C@@H]3NC(=O)[C@@H](c3ccc(O)cc3)NC1=O)C(=O)N2C)c1ccc(O)cc1 (stereo not given in full) | > 256 | 4 (≈ 3.32 µM) | > 256 | 4 (≈ 3.32 µM) |  |  |  |  |  |  |  |  |  |
| CN1C(=O)[C@@H]2NC(=O)[C@@H]3NC(=O)[C@@H](c4ccc(O)cc4)NC(=O)[C@H](NC(=O)C(Nc4ccc(Br)cc4)c4ccc(O)cc4)Cc4c[nH]c5cc(ccc45)-c4cc3cc(c4O)Oc3ccc(cc3)C[C@H]1C(=O)N[C@@H](C(=O)O)c1ccc(O)c(c1)Oc1ccc2cc1 (stereo not given in full) |  | 8 (≈ 6.27 µM) |  | 8 (≈ 6.27 µM) |  |  | > 128 | 4 (≈ 3.13 µM) | 2 (≈ 1.57 µM) |  |  |  |  |
| NNC(=O)c1ccncc1 [ISONIAZID] |  |  |  |  |  |  | 4 (≈ 29.2 µM) |  |  | 0.063 (≈ 0.459 µM) | > 128 | 4 (≈ 29.2 µM) | > 128 |
| CN1C(=O)[C@@H]2NC(=O)[C@@H]3NC(=O)[C@@H](c4ccc(O)cc4)NC(=O)[C@H](NC(=O)C(Nc4cccc(O)c4O)c4ccc(O)cc4)Cc4c[nH]c5cc(ccc45)-c4cc3cc(c4O)Oc3ccc(cc3)C[C@H]1C(=O)N[C@@H](C(=O)O)c1ccc(O)c(c1)Oc1ccc2cc1 (stereo not given in full) |  | 8 (≈ 6.51 µM) |  | 16 (≈ 13 µM) |  |  | > 128 | 16 (≈ 13 µM) | 4 (≈ 3.25 µM) |  |  |  |  |
| CN1C(=O)[C@@H]2NC(=O)[C@@H]3NC(=O)[C@@H](c4ccc(O)cc4)NC(=O)[C@H](NC(=O)C(Nc4ccc(O)c(O)c4O)c4ccc(O)cc4)Cc4c[nH]c5cc(ccc45)-c4cc3cc(c4O)Oc3ccc(cc3)C[C@H]1C(=O)N[C@@H](C(=O)O)c1ccc(O)c(c1)Oc1ccc2cc1 (stereo not given in full) |  | 8 (≈ 6.42 µM) |  | 16 (≈ 12.8 µM) |  |  | > 128 | 16 (≈ 12.8 µM) | 4 (≈ 3.21 µM) |  |  |  |  |
| CN1C(=O)[C@@H]2NC(=O)[C@@H]3NC(=O)[C@@H](c4ccc(O)cc4)NC(=O)[C@H](NC(=O)C(Nc4cc(C(F)(F)F)cc(C(F)(F)F)c4)c4ccc(O)cc4)Cc4c[nH]c5cc(ccc45)-c4cc3cc(c4O)Oc3ccc(cc3)C[C@H]1C(=O)N[C@@H](C(=O)O)c1ccc(O)c(c1)Oc1ccc2cc1 (stereo not given in full) |  | 8 (≈ 6 µM) |  | 8 (≈ 6 µM) |  |  | > 128 | 8 (≈ 6 µM) | 8 (≈ 6 µM) |  |  |  |  |
| CN1C(=O)[C@@H]2NC(=O)[C@@H]3NC(=O)[C@@H](c4ccc(O)cc4)NC(=O)[C@H](NC(=O)C(Nc4cccc(C(F)(F)F)c4)c4ccc(O)cc4)Cc4c[nH]c5cc(ccc45)-c4cc3cc(c4O)Oc3ccc(cc3)C[C@H]1C(=O)N[C@@H](C(=O)O)c1ccc(O)c(c1)Oc1ccc2cc1 (stereo not given in full) |  | 8 (≈ 6.32 µM) |  | 16 (≈ 12.6 µM) |  |  | > 128 | 8 (≈ 6.32 µM) | 4 (≈ 3.16 µM) |  |  |  |  |
| CN1C(=O)[C@@H]2NC(=O)[C@@H]3NC(=O)[C@@H](c4ccc(O)cc4)NC(=O)[C@H](NC(=O)C(Nc4cc(O)cc(O)c4)c4ccc(O)cc4)Cc4c[nH]c5cc(ccc45)-c4cc3cc(c4O)Oc3ccc(cc3)C[C@H]1C(=O)N[C@@H](C(=O)O)c1ccc(O)c(c1)Oc1ccc2cc1 (stereo not given in full) |  | 4 (≈ 3.25 µM) |  | 16 (≈ 13 µM) |  |  | > 128 | 4 (≈ 3.25 µM) | 1 (≈ 0.814 µM) |  |  |  |  |
